ATG4B inhibitor – inhibitors of human ATG4B cysteine protease; Q9Y4P1; ATG4B cleavage of LC3-PLA2, NBD-HPC fluorescence, 1 h; inhibition, % at 8.33 µM; 340,000 compounds, 0.51% hits; AID 504462; in the data active = inhibition above about 40%
MEKK3 PB1 HTS – raises or lowers MEK5 binding to the human MEKK3 PB1 domain. binding response (% of control), % at 10 µM. bead-based flow cytometry, Alexa488-MEK5 binding to MEKK3; actives lie on both sides; 0 = blocked by unlabeled MEK5, 100 = vehicle. 290,000 compounds, 1.4% hits. Q99759;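 active = binding response more than 3 SD above or below the average of its plate-row segment, actives on both sides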;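 note: Alexa488 bead fluorescence after subtracting the streptavidin-only scavenger bead signal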
Target sequence (Q99759 whole entry, looked up, the tested form may be a part): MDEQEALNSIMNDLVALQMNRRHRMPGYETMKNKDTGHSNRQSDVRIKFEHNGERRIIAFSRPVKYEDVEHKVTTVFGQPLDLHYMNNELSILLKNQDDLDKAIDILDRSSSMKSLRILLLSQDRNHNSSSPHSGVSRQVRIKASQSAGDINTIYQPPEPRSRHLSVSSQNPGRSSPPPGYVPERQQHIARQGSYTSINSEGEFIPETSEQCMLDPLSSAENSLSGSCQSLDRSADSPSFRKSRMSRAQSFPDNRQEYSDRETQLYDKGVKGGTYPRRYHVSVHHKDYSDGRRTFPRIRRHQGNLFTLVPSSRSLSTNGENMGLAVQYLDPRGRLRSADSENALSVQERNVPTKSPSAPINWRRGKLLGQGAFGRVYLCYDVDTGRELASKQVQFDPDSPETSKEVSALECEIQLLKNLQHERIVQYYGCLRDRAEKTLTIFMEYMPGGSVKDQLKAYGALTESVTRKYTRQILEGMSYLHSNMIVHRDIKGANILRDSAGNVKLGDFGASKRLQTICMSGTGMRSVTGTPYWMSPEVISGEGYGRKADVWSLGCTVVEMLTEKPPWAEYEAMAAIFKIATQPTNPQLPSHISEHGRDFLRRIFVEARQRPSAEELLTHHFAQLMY
Dynein transport – dynein cargo transport inhibition. 3617.4 mouse cells, GR-EGFP nuclear translocation imaging; test concentration mostly 20 µM; stimulated with dexamethasone, 1 µM; stronger effect = lower value. z-score, hits read low. 220,000 compounds, 0.47% hits. AID 1381;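 active = plate z-score of nuclear minus cytoplasmic receptor signal below a set negative limit, without overly bright fluorescence or cell loss, cut at about -3.5 in these data, passing the limit was not always enough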;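 note: z-score of nuclear minus cytoplasmic ring GR-EGFP intensity difference per well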
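Buffer or medium – tet-free medium with charcoal-stripped serum · Signal – automated 10x imaging of fixed Hoechst-stained cells · Also added – dexamethasone agonist, 1.0 µM final, for 30 min · Incubation – induction 48 h, compound 1 h, agonist 30 min · Read-out – GR-EGFP nuclear translocation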
MEKK2wt PB1 HTS – raises or lowers MEK5 binding to wildtype human MEKK2 PB1 domain. binding response (% of control), % at 10 µM. Q9Y2U5. 290,000 compounds, 1.1% hits. bead flow cytometry, Alexa488-MEK5 binding to MEKK2 WT; actives lie on both sides; in the data active = binding response below about 67% or above about 130%
B2AR ag – agonists of human beta-2 adrenergic receptor inducing internalization; P07550; 340,000 compounds, 0.43% hits; AID 504454; Am2.2-beta2AR cells, FAP receptor internalization, flow cytometry; response, % (no concentration beside the values);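 active = response above a set limit, near 3 SD of response in nonfluorescent compounds, cut at about 42% in these data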
MEKK2 mut-MEK5 – signal of MEK5 binding to mutant human MEKK2 PB1 domain. bead flow cytometry, Alexa488-MEK5 binding to MEKK2 mutant. percent response, % at 10 µM. 290,000 compounds, 0.35% hits; in the data active = percent response above about 24%, passing the limit was not always enough
MEKK2wt confirm – raises or lowers MEK5 binding to wildtype human MEKK2, retest; shares compounds with MEKK3 PB1 HTS; bead flow cytometry, Alexa488-MEK5 binding to MEKK2 WT; actives lie on both sides; binding response (% of control), % at 10 µM; 5,900 compounds, 2.4% hits; AID 1892; in the data active = binding response below about 16% or above about 210%; inactive = in between
MEKK2mut confirm – signal of MEK5 binding to mutant human MEKK2, retest; AID 1893; shares compounds with MEKK3 PB1 HTS; percent response, % at 10 µM; 5,900 compounds, 2% hits; bead flow cytometry, Alexa488-MEK5 binding to MEKK2 mutant; in the data active = percent response mostly above about 71%, no sharp cut-off; inactive = mostly below about 38%;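 note: higher means compound restores mutant binding toward wildtype level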
MEKK3-MEK5 inh – confirmation of inhibitors of MEK5 binding to human MEKK3. shares compounds with MEKK3 PB1 HTS. bead flow cytometry, Alexa488-MEK5 binding to MEKK3; stronger effect = lower value. binding response (% of control), % at 10 µM. 5,900 compounds, 1.8% hits. AID 1894;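 active = binding response below 72% of control, or above a set upper limit, though filed actives all read lower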;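 note: 100% = DMSO only wells and 0% = binding blocked by excess unlabeled MEK5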
B2AR ag CP1 – activates human beta-2 adrenergic receptor | 1,100 compounds, 25% hits | shares compounds with B2AR ag | AID 540358 | percent response (surface receptor), % at 10 µM | Am2.2-beta2AR cells, FAP surface receptor, flow cytometry; stronger effect = lower value;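 active = surface receptor percent response at or below 58%, roughly 3 SD from nonfluorescent compounds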
B2AR FAP counter – counter-screen for beta-2AR agonists: fluorescence in Am2.2 cells. shares compounds with B2AR ag. FAP fluorogen flow cytometry, fluorescence counterscreen; stronger effect = lower value. calls only at 10 µM. 1,100 tested, under 10 active;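 active = percent response below a set limit in fluorescence channel 1 and below 50% in channel 8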
ATG4B conf – ATG4B (human) inhibition, single-dose confirmed. shares compounds with ATG4B inhibitor. ATG4B protease fluorescent substrate cleavage assay. inhibition, % at 8.33 µM. 320 compounds, 92% hits. AID 504757; in the data active = inhibition above about 39%
PLA2 ctr – PLA2 (human) inhibition in ATG4B counter-screen. shares compounds with ATG4B inhibitor. inhibition, % at 8.33 µM. AID 588402. purified PLA2, NBD-C6-HPC fluorescence, 45 min. 1,600 compounds, 66% hits; in the data active = inhibition above about 50%
An asterisk follows results filed as active; i = inactive; · = no result shown; [ ] = remark or other dose. Only some compounds are listed: those with a hit (about 2.9% of all), similar ones and a draw of the others.

SMILES	ATG4B inhibitor	MEKK3 PB1 HTS	Dynein transport	MEKK2wt PB1 HTS	B2AR ag	MEKK2 mut-MEK5	B2AR ag CP1	B2AR FAP counter	others
CCCCCCn1c(O)c(C=Nc2c(C)n(C)n(-c3ccccc3)c2=O)c(=O)[nH]c1=O	-8	97	0.11	99	48*	-1	48*	i
Brc1ccc2c(c1)C(OC1CN3CCC1CC3)c1ccccc1CS2 (stereo unspecified)	9	109	3.8	156*	50*	13	77	i	MEKK2wt confirm=140;MEKK2mut confirm=23;MEKK3-MEK5 inh=105
O=C(O)C1(Br)CC12c1ccccc1-c1ccccc12 (stereo unspecified)	-2	·	·	·	1	·	·	·
c1ccc2c(c1)CSc1ccccc1C2C1=NCCN1 (stereo unspecified)	3	109	0.69	112	0	34	·	·
COc1ccc2[nH]c(C)c(CCNCc3cccnc3)c2c1	0	·	·	·	8	·	·	·
O=CNc1ccc(OP(=O)(Oc2ccccc2)Oc2ccccc2)cc1	-13	99	·	104	-3	4	·	·
C=CCN1C(=O)NC(=O)/C(=C/c2cnc(SC)nc2)C1=O	-5	97	-0.32	97	-6	1	·	·
Cc1ccccc1NC(=NCCCN1CC1)Nc1ccccc1C	5	·	·	·	42	·	·	·
Cc1cccc(-n2c(-c3cccs3)nc3ccccc3c2=O)c1	49*	130*	-0.053	100	-3	0	·	·	MEKK2wt confirm=98;MEKK2mut confirm=-5;MEKK3-MEK5 inh=103;ATG4B conf=58*;PLA2 ctr=46
c1ccc(C2N3CCCN23)cc1 (stereo unspecified)	9	108	-0.73	112	3	8	·	·
Cc1cc(/C=C2\C(=O)NC(=O)N(c3ccc(Br)cc3)C2=O)c(C)n1-c1cc(C(=O)O)cc(C(=O)O)c1	20	98	·	100	-5	0	·	·
O=C1NC(=O)C(Cc2ccccc2)(Cc2ccccc2)C(=O)N1Cc1ccccc1	20	·	·	·	-2	·	·	·
CCCNC(=O)c1c(N)n(CC2CCCO2)c2nc3ccccc3nc12 (stereo unspecified)	-29	123*	-0.19	116	-1	4	·	·	MEKK2wt confirm=102;MEKK2mut confirm=0;MEKK3-MEK5 inh=103
CC(NCc1ccc(Cl)c(Cl)c1)C(O)c1ccccc1 (stereo unspecified)	-16	97	-1.1	98	4	-7	85	i
CN(CC=CCN(C)P(=S)(N1CC1)N1CC1)P(=S)(N1CC1)N1CC1	-8	·	·	·	-7	·	·	·
CC(NCc1ccccc1Cl)C(O)c1ccccc1 (stereo unspecified)	10	101	1.1	109	0	4	112	i
COc1ccc(S(=O)(=O)N2Cc3cnnn3-c3ccccc3C2C#N)cc1 (stereo unspecified)	2	·	·	·	0	·	·	·
CCOc1cc(CNC(C)C(O)c2ccccc2)cc(Cl)c1OCC (stereo unspecified)	-6	94	0.15	96	0	-2	112	i
Cc1c(/C=N/O)c2ccccc2n1C	-8	111	-0.78	110	-9	3	·	·
OC(c1ccccc1)(c1ccccc1)C1CCNCC1	-2	101	1.7	136*	2	9	·	·	MEKK2wt confirm=105;MEKK2mut confirm=7;MEKK3-MEK5 inh=101
COc1ccc(CC(C)NCCC(c2ccccc2)c2ccccc2)cc1 (stereo unspecified)	0	111	·	171*	21	28*	105	i	MEKK2wt confirm=120;MEKK2mut confirm=8;MEKK3-MEK5 inh=103
CCOC(=O)C(O)(c1ccc(NC(=S)NC(=O)c2ccc(Cl)cc2Cl)c(C)c1)C(F)(F)F (stereo unspecified)	10	147*	-0.48	102	1	1	·	·	MEKK2wt confirm=92;MEKK2mut confirm=-8;MEKK3-MEK5 inh=94
C[C@@H]1CCC2[C@@H](C)C(=O)O[C@@H]3OC4(C)CCC1[C@@]23OO4 (stereo partly specified)	-4	·	·	·	·	·	·	·
COc1cc(C(O)CNC(C)C)cc(F)c1OC (stereo unspecified)	-9	103	·	99	1	-2	112	i
O=S(=O)(c1ccc(F)cc1)N1CCCCC1c1cccnc1 (stereo unspecified)	-5	112	-1.1	105	4	2	·	·
SMILES	ATG4B inhibitor	MEKK3 PB1 HTS	Dynein transport	MEKK2wt PB1 HTS	B2AR ag	MEKK2 mut-MEK5	B2AR ag CP1	B2AR FAP counter	others
CCOC(=O)c1c(C)n(Cc2ccccc2)c2ccc(OCC(O)CNC(C)(C)C)cc12 (stereo unspecified)	0	107	·	150*	24	21	·	·	MEKK2wt confirm=150;MEKK2mut confirm=36;MEKK3-MEK5 inh=106
O=C(Cc1c(Cl)cccc1Cl)N1CCN(Cc2ccccc2)CC1	-8	98	·	94	8	-2	·	·
CCOc1cc(CNCCc2c[nH]c3ccccc23)cc(Cl)c1OCC	3	98	2.5	108	18	3	·	·
COc1ccc(OC)c([C@@H](O)[C@H](C)NC(C)(C)C)c1	-1	82	-0.3	91	-5	1	121	i
NS(=O)(=O)c1nc[nH]c1[N+](=O)[O-]	8	·	·	·	0	·	·	·
CCOC(=O)C(O)(c1ccc(NC(=S)NC(=O)c2ccc(Cl)cc2Cl)cc1)C(F)(F)F (stereo unspecified)	1	112	-0.95	102	-2	-2	·	·
O=S(=O)(c1ccc(Cl)cc1)N1CCCCC1c1cccnc1 (stereo unspecified)	-4	130*	-1.1	117	-9	1	·	·	MEKK2wt confirm=98;MEKK2mut confirm=-1;MEKK3-MEK5 inh=103

Assay outcomes: PubChem BioAssay, several laboratories
